Measurements from ChEMBL document CHEMBL5058577, “EUbOPEN Chemogenomics Library 2 (Multiplex)” (2022).

System: U2OS
Test: Multiplex assay against U2OS
Format: toxicity, cell-based
Conditions: human
In short: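 Cells stained live at seeding with Hoechst33342, BioTracker Green Microtubule Cytoskeleton Dye, MitoTracker Red and Annexin V Alexa Fluor 680 were imaged on a CQ1 microscope at 37°C and 5% CO2 after compound addition. Their classification by CellPathfinder machine-learning gating ran from Hoechst high-intensity objects versus normal cells, to healthy, pyknosed or fragmented nuclei among normal cells, to mitotic or apoptotic among pyknosed cells. Tubulin, mitochondrial-mass and membrane-permeability phenotypes are per cents of healthy-nucleus cells.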

[1] = 12 h, 1 µM, compound concentration 1 uM, replicate 1
[2] = 12 h, 1 µM, compound concentration 1 uM, replicate 2
[3] = 12 h, 10 µM, compound concentration 10 uM, replicate 1
[4] = 12 h, 10 µM, compound concentration 10 uM, replicate 2
[5] = 24 h, 1 µM, compound concentration 1 uM, replicate 1
[6] = 24 h, 1 µM, compound concentration 1 uM, replicate 2
[7] = 24 h, 10 µM, compound concentration 10 uM, replicate 1
[8] = 24 h, 10 µM, compound concentration 10 uM, replicate 2
[9] = 48 h, 1 µM, compound concentration 1 uM, replicate 1
[10] = 48 h, 1 µM, compound concentration 1 uM, replicate 2
[11] = 48 h, 10 µM, compound concentration 10 uM, replicate 1
[12] = 48 h, 10 µM, compound concentration 10 uM, replicate 2

Structure (SMILES): NCCc1cn(S(=O)(=O)c2c(Cl)nc3sccn23)c2ccccc12.O=C(O)C(=O)O
- Population Apoptotic (%) [1]: 66%
- Population Fragmented Nuclei (%) [1]: 30%
- Population Healthy Nuclei (%) [1]: 58%
- Population Hoechst High Intensity Objects (%) [1]: 1%
- Population Membrane Permeable-Phenotype (%) [1]: 9%
- Population Mitochondria Different-Phenotype (%) [1]: 6%
- Population Mitotic Cells (%) [1]: 33%
- Population Normal (%) [1]: 98%
- Population Pyknosed Nuclei (%) [1]: 10%
- Population Tubulin-Different-Phenotype (%) [1]: 6%
- Total Cell Count [1]: 280
- Population Apoptotic (%) [2]: 81%
- Population Fragmented Nuclei (%) [2]: 17%
- Population Healthy Nuclei (%) [2]: 72%
- Population Membrane Permeable-Phenotype (%) [2]: 4%
- Population Mitochondria Different-Phenotype (%) [2]: 8%
- Population Mitotic Cells (%) [2]: 18%
- Population Pyknosed Nuclei (%) [2]: 9%
- Total Cell Count [2]: 116
- Population Apoptotic (%) [3]: 71%
- Population Fragmented Nuclei (%) [3]: 26%
- Population Healthy Nuclei (%) [3]: 42%
- Population Hoechst High Intensity Objects (%) [3]: 5%
- Population Membrane Permeable-Phenotype (%) [3]: 42%
- Population Mitochondria Different-Phenotype (%) [3]: 60%
- Population Mitotic Cells (%) [3]: 28%
- Population Normal (%) [3]: 94%
- Population Pyknosed Nuclei (%) [3]: 30%
- Population Tubulin-Different-Phenotype (%) [3]: 59%
- Total Cell Count [3]: 221
- Population Apoptotic (%) [4]: 82%
- Population Fragmented Nuclei (%) [4]: 20%
- Population Healthy Nuclei (%) [4]: 53%
- Population Hoechst High Intensity Objects (%) [4]: 4%
- Population Membrane Permeable-Phenotype (%) [4]: 30%
- Population Mitochondria Different-Phenotype (%) [4]: 71%
- Population Mitotic Cells (%) [4]: 17%
- Population Normal (%) [4]: 95%
- Population Pyknosed Nuclei (%) [4]: 26%
- Population Tubulin-Different-Phenotype (%) [4]: 50%
- Total Cell Count [4]: 115
- Population Apoptotic (%) [5]: 69%
- Population Fragmented Nuclei (%) [5]: 25%
- Population Healthy Nuclei (%) [5]: 66%
- Population Hoechst High Intensity Objects (%) [5]: 1%
- Population Membrane Permeable-Phenotype (%) [5]: 6%
- Population Mitochondria Different-Phenotype (%) [5]: 5%
- Population Mitotic Cells (%) [5]: 30%
- Population Normal (%) [5]: 98%
- Population Pyknosed Nuclei (%) [5]: 8%
- Population Tubulin-Different-Phenotype (%) [5]: 3%
- Total Cell Count [5]: 326
- Population Apoptotic (%) [6]: 78%
- Population Fragmented Nuclei (%) [6]: 20%
- Population Healthy Nuclei (%) [6]: 70%
- Population Membrane Permeable-Phenotype (%) [6]: 9%
- Population Mitochondria Different-Phenotype (%) [6]: 7%
- Population Mitotic Cells (%) [6]: 21%
- Population Pyknosed Nuclei (%) [6]: 9%
- Population Tubulin-Different-Phenotype (%) [6]: 7%
- Total Cell Count [6]: 151
- Population Apoptotic (%) [7]: 83%
- Population Fragmented Nuclei (%) [7]: 29%
- Population Healthy Nuclei (%) [7]: 38%
- Population Hoechst High Intensity Objects (%) [7]: 6%
- Population Membrane Permeable-Phenotype (%) [7]: 26%
- Population Mitochondria Different-Phenotype (%) [7]: 63%
- Population Mitotic Cells (%) [7]: 16%
- Population Normal (%) [7]: 93%
- Population Pyknosed Nuclei (%) [7]: 31%
- Population Tubulin-Different-Phenotype (%) [7]: 26%
- Total Cell Count [7]: 240
- Population Apoptotic (%) [8]: 86%
- Population Fragmented Nuclei (%) [8]: 20%
- Population Healthy Nuclei (%) [8]: 46%
- Population Hoechst High Intensity Objects (%) [8]: 3%
- Population Mitochondria Different-Phenotype (%) [8]: 67%
- Population Mitotic Cells (%) [8]: 13%
- Population Normal (%) [8]: 96%
- Population Pyknosed Nuclei (%) [8]: 33%
- Population Tubulin-Different-Phenotype (%) [8]: 38%
- Total Cell Count [8]: 116
- Population Apoptotic (%) [9]: 81%
- Population Fragmented Nuclei (%) [9]: 21%
- Population Healthy Nuclei (%) [9]: 70%
- Population Hoechst High Intensity Objects (%) [9]: 1%
- Population Membrane Permeable-Phenotype (%) [9]: 5%
- Population Mitochondria Different-Phenotype (%) [9]: 4%
- Population Mitotic Cells (%) [9]: 18%
- Population Normal (%) [9]: 98%
- Population Pyknosed Nuclei (%) [9]: 8%
- Population Tubulin-Different-Phenotype (%) [9]: 2%
- Total Cell Count [9]: 454
- Population Apoptotic (%) [10]: 85%
- Population Healthy Nuclei (%) [10]: 66%
- Population Hoechst High Intensity Objects (%) [10]: 6%
- Population Membrane Permeable-Phenotype (%) [10]: 10%
- Population Mitochondria Different-Phenotype (%) [10]: 7%
- Population Mitotic Cells (%) [10]: 14%
- Population Normal (%) [10]: 93%
- Population Pyknosed Nuclei (%) [10]: 12%
- Population Tubulin-Different-Phenotype (%) [10]: 7%
- Total Cell Count [10]: 182
- Population Apoptotic (%) [11]: 92%
- Population Fragmented Nuclei (%) [11]: 37%
- Population Healthy Nuclei (%) [11]: 27%
- Population Hoechst High Intensity Objects (%) [11]: 7%
- Population Membrane Permeable-Phenotype (%) [11]: 25%
- Population Mitochondria Different-Phenotype (%) [11]: 56%
- Population Mitotic Cells (%) [11]: 7%
- Population Normal (%) [11]: 92%
- Population Pyknosed Nuclei (%) [11]: 35%
- Population Tubulin-Different-Phenotype (%) [11]: 25%
- Total Cell Count [11]: 241
- Population Fragmented Nuclei (%) [12]: 29%
- Population Healthy Nuclei (%) [12]: 34%
- Population Membrane Permeable-Phenotype (%) [12]: 42%
- Population Mitochondria Different-Phenotype (%) [12]: 65%
- Population Tubulin-Different-Phenotype (%) [12]: 42%
- Total Cell Count [12]: 127
